Fewer inactive variants are shown than the library holds.
B1: tRNA (parent)
chain: GUUCCGUUGGCGUAAUGGUAACGCGUCUCCCUCCUAAGGAGAAGACUGCGGGUUCGAGUCCCGUACGGAACG

Variants of: B1
Assay: yeast fitness relative to wild type (ratio to wild type); higher = fitter; tRNA-Arg(CCU), competitive growth, 37 C, YPD
Summary of the method: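 Changes in genotype frequencies gave Darwinian fitness relative to wild type. Frequencies were read by 100-nucleotide paired-end sequencing of gene amplicons before and after pooled Saccharomyces cerevisiae strains, carrying tRNA-Arg(CCU) gene variants at the native locus, were competed in YPD at 37°C for 24 hours in six replicates. A genotype was kept only with ≥ 100 starting reads, and estimates < 0.5 were set to 0.5.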

Row | Variant | yeast fitness
1 | U16A C34G | 0.683
2 | U16A U26C C31A C33A U35C U47A | ≤ 0.5
3 | U16C A45C C60G | ≤ 0.5
4 | U16C C33U A36C C49G | ≤ 0.5
5 | U16A C60U U64C A65C | ≤ 0.5
6 | U16A G39A A42G C55A C62U | ≤ 0.5
7 | U16C A40U G50U | ≤ 0.5
8 | U16A C31G A69U | 0.601
9 | U16A C22A C66U | 0.675
10 | U16A U28A C62U | ≤ 0.5
11 | U16C A21C G41A | ≤ 0.5
12 | U16C C27G A43C C62U | ≤ 0.5
13 | U16C A20G C29U C62U | ≤ 0.5
14 | U16A U28A C60G C61A G63A | ≤ 0.5
15 | U16A U28A U64C | 0.568
16 | U16C A21C G41C A43C C66G A70U | ≤ 0.5
17 | U16A C29G C46U C49U U59G A65U G68A | 0.537
18 | U16C C31G G41A G52C C60U C62G C66G | ≤ 0.5
19 | U16C C22G C46G C49U A69U | 0.55
20 | U16A U19C G56A | 0.68
21 | U16C A21U C29A U35A A43U C62U G68C | ≤ 0.5
22 | U16A G23C | 0.699
23 | U16A G38C | 0.749
24 | U16A C31A A65C | ≤ 0.5

Row | Variant | yeast fitness
25 | U16A U19C C46A A57G C61A A70C | 0.656
26 | U16C A57U C66U | 0.531
27 | U16C A21U C62U | ≤ 0.5
28 | U16A C46U | 1.04
29 | U16A C46A | 0.92
30 | U16A U64C | 0.929
31 | U16A C30A A43C | 1.04
32 | U16A G18C A36G G48C | ≤ 0.5
33 | U16A U19A C46U U64C | 0.74
34 | U16C C22U A37U C49A | 0.574
35 | U16A C24U C34G G38C | ≤ 0.5
36 | U16A C46A A69U | 0.715
37 | U16A C29U A37G | ≤ 0.5
38 | U16A G17A C33A G38C A43G U53C | ≤ 0.5
39 | U16A C30U A42U | 0.618
40 | U16A C46U G68C | 0.651
41 | U16C A42C | 0.93
42 | U16C A42U | 0.969
43 | U16A U47A | 0.825
44 | U16C C33U A36C | 0.589
45 | U16C C22U C24U C29U C60U | 0.551
46 | U16A A45G G58A | 0.591
47 | U16A C34A A40U G44A G63A | ≤ 0.5
48 | U16A G39A C46G | 0.695

Row | Variant | yeast fitness
49 | U16A G18U C29G C30G C46G | ≤ 0.5
50 | U16A C22U A69U | 0.64
51 | U16A U32C A37U C49G | 0.516
52 | U16C A42U G63C | ≤ 0.5
53 | U16C C22U U47A C60G C62A | ≤ 0.5
54 | U16C C34U C49G | ≤ 0.5
55 | U16A C27U G38A C60G A65C | ≤ 0.5
56 | U16A C24A C30G C34U U47C | ≤ 0.5
57 | U16A C55A C61A | ≤ 0.5
58 | U16C C33A A40C | ≤ 0.5
59 | U16C C33U C60U G67C | ≤ 0.5
60 | U16C C30G C61U G68A | ≤ 0.5
61 | U16C A20G G52A | ≤ 0.5
62 | U16A C33G C66G | ≤ 0.5
63 | U16C C34A G39C G52A G58A | ≤ 0.5
64 | U16C C30U C34G G39A | ≤ 0.5
65 | U16A C30U A40C | ≤ 0.5
66 | U16A G18C A20G C22U G58C C61A | ≤ 0.5
67 | U16A G17A C22G C49U C61U G68C | ≤ 0.5
68 | U16A C62G | 0.867
69 | U16A C55A A70U | 0.542
70 | U16A C34U A57G C60A | ≤ 0.5
71 | U16A C29G G41C A45U | ≤ 0.5
72 | U16C C27U A42G G67A | ≤ 0.5

Row | Variant | yeast fitness
73 | U16A C30G G44C C61A | ≤ 0.5
74 | U16A C34U G38A A42U | ≤ 0.5
75 | U16C C31A G56A A65G C66A G68C | ≤ 0.5
76 | U16C A42G G58A | 0.52
77 | U16C C22A C24A U26C | ≤ 0.5
78 | U16C C33U | 0.686
79 | U16C C29U G58A A69U | 0.577
80 | U16A U53G C62G | ≤ 0.5
81 | U16A C27U C49U | 0.61
82 | U16A G48C C66U | 0.705
83 | U16C A21C C49A A57G G58A C66U G68A | ≤ 0.5
84 | U16A C31A C33G G38A | ≤ 0.5
85 | U16C C22G U54C | 0.661
86 | U16A A45C G63C U64C C66U | ≤ 0.5
87 | U16A C60A | 0.668
88 | U16A U28G U47G U54A | 0.56
89 | U16A G63A G67C | ≤ 0.5
90 | U16C A20C C27U | 0.662
91 | U16A G58C C61A | ≤ 0.5
92 | U16C A21C A37G U54C C55A | ≤ 0.5
93 | U16A C24U G44C | 0.6
94 | U16C A20C | 0.995
95 | U16C A20G | 0.976
96 | U16C A20U | 0.889

Row | Variant | yeast fitness
97 | U16A C22A C29U A36G A45C | ≤ 0.5
98 | U16A C33G A36U | 0.57
99 | U16A C24G U35G | ≤ 0.5
100 | U16C A40U A57C | ≤ 0.5
101 | U16A G23C C29U G58A | ≤ 0.5
102 | U16A U28C A69C | 0.758
103 | U16C A20U G25C C60A | ≤ 0.5
104 | U16A G67C | 0.769
105 | U16A C33U G38C | 0.625
106 | U16A U28G G67A | 0.752
107 | U16A C30A A69U | 0.979
108 | U16C | 1.01
109 | U16A U28A | 0.636
110 | U16C A36U G44C A65C | ≤ 0.5
111 | U16C C31G C34A | 0.678
112 | U16C C24G | 0.64
113 | U16A U35C A45G G56C G63C | ≤ 0.5
114 | U16A C22G U26C C34G A37C A40U A45G C62A | ≤ 0.5
115 | U16C C22G C62U | 0.716
116 | U16A C66A | 0.653
117 | U16C C29U | 0.738
118 | U16C C29A | 0.629
119 | U16C A43C U54A | ≤ 0.5
120 | U16C C24G U28A | ≤ 0.5

Row | Variant | yeast fitness
121 | U16A C30U A40C G68A | 0.594
122 | U16A C30U G56C | ≤ 0.5
123 | U16C A21G A70C | 0.725
124 | U16A C33A U53A G63A | ≤ 0.5
125 | U16C A36C A37U | ≤ 0.5
126 | U16C A57C | 0.674
127 | U16C A57G | 0.925
128 | U16A U19A A43C G56A | ≤ 0.5
129 | U16A C61G A65G | ≤ 0.5
130 | U16A C24U A42U A45U U53A G56A | ≤ 0.5
131 | U16A C22A G56A | 0.696
132 | U16C C29U A36U C66U G67A | ≤ 0.5
133 | U16A C46U C55A | ≤ 0.5
134 | U16A G23C C29G G50A A65G | 0.751
135 | U16A A65C | 0.939
136 | U16A C30A | 0.912
137 | U16A C30G | 0.567
138 | U16A C30U | 0.817
139 | U16C C24G U28A A43C | ≤ 0.5
140 | U16A C30G A37C G68C | ≤ 0.5
141 | U16A U19A C46U | 1
142 | U16C C27A | 0.963
143 | U16C C27U | 1.02
144 | U16A G18A C31U A69C | ≤ 0.5

Row | Variant | yeast fitness
145 | U16C C22U A37U | 0.576
146 | U16A G18A C31G | 0.527
147 | U16A G50A | 0.899
148 | U16C C29A C55G | 0.573
149 | U16A U28A C46G C49A A69U | ≤ 0.5
150 | U16A G38A A65G C66G | ≤ 0.5
151 | U16C C30U C62U | 0.645
152 | U16A U47C A69U | 0.91
153 | U16A U59A C62U | ≤ 0.5
154 | U16C A21G A40G A57C | ≤ 0.5
155 | U16C C29G C49U | 0.535
156 | U16C C34G C55G | ≤ 0.5
157 | U16C C34G C55A | 0.58
158 | U16A C55G | 0.54
159 | U16A G52A A70C | ≤ 0.5
160 | U16A C49G A69U | ≤ 0.5
161 | U16A G68A A70C | 0.606
162 | U16A C22U U26C U54G | ≤ 0.5
163 | U16C C34A G41A | ≤ 0.5
164 | U16C A43U G51C A57C C60G G67A | ≤ 0.5
165 | U16A G17C C61G A70C | ≤ 0.5
166 | U16C C22U G63A | 0.545
167 | U16A C49G | 0.769
